Measured values: ChEMBL document CHEMBL4425091, “Bafilomycins and Odoriferous Sesquiterpenoids from Streptomyces albolongus Isolated from Elephas maximus Feces” (J Nat Prod, 2016)
Values after ≈ are worked out from the molar mass of the structure shown. Where a name gives a salt, the structure may show the parent alone. Active and inactive are the calls of the source.

Key:
[1] = system: BGC-823; experiment: Cytotoxicity against human BGC823 cells assessed as reduction in cell viability by MTT assay; assay type: functional, cell-based
How it was run: (§1)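 MTT viability assay in human cancer cell lines. IC50 was defined as a 50% reduction of absorbance relative to the control assay. Adriamycin served as the positive control.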

[2] = system: Bacillus spizizenii; experiment: Antibacterial activity against Bacillus subtilis ATCC 6633 at 100 ug/ml after 24 hrs by MTT based microbroth dilution assay; assay type: functional, organism-based
[3] = system: SMMC-7721; experiment: Cytotoxicity against human SMMC7721 cells assessed as reduction in cell viability by MTT assay; assay type: functional, cell-based; how it was run: as §1
[4] = system: Caco-2; experiment: Cytotoxicity against human Caco2 cells assessed as reduction in cell viability by MTT assay; assay type: functional, cell-based; how it was run: as §1
[5] = system: Cryptococcus neoformans; experiment: Antifungal activity against Cryptococcus neoformans ATCC 208821 at 100 ug/ml after 72 hrs by MTT based microbroth dilution assay; assay type: functional, organism-based
[6] = system: NCI-H460; experiment: Cytotoxicity against human NCI-H460 cells assessed as reduction in cell viability by MTT assay; assay type: functional, cell-based; how it was run: as §1
[7] = system: Candida albicans; experiment: Antifungal activity against Candida albicans ATCC MYA-2876 at 100 ug/ml after 48 hrs by MTT based microbroth dilution assay; assay type: functional, organism-based
[8] = system: Staphylococcus aureus; experiment: Antibacterial activity against Staphylococcus aureus ATCC 25923 at 100 ug/ml after 24 hrs by MTT based microbroth dilution assay; assay type: functional, organism-based
[9] = system: Candida parapsilosis; experiment: Antifungal activity against Candida parapsilosis ATCC 22019 at 100 ug/ml after 48 hrs by MTT based microbroth dilution assay; assay type: functional, organism-based
[10] = system: Escherichia coli; experiment: Antibacterial activity against Escherichia coli ATCC 25922 at 100 ug/ml after 24 hrs by MTT based microbroth dilution assay; assay type: functional, organism-based
[11] = system: Cryptococcus neoformans; experiment: Antifungal activity against Cryptococcus neoformans ATCC 208821 after 72 hrs by MTT based microbroth dilution assay; assay type: functional; details: ATCC 208821, 72 h
How it was run: (§2)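 MIC by broth microdilution in RPMI-1640 with NaHCO3 and MOPS, pH 7.0. DMSO stocks were 2-fold serially diluted to eight levels, then 10-fold in medium (1.1–0.0086 mg/mL). 10 µL was added to 100 µL yeast suspension: C. albicans and C. parapsilosis at 2 × 10^3 cfu/mL for 48 h; C. neoformans at 5 × 10^4 cfu/mL for 72 h; all at 28 °C. MTT added for 4 h, DMSO solubilization, A570.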

[12] = system: Candida albicans; experiment: Antifungal activity against Candida albicans ATCC MYA-2876 after 48 hrs by MTT based microbroth dilution assay; assay type: functional; details: ATCC MYA-2876, 48 h; how it was run: as §2
[13] = system: Candida parapsilosis; experiment: Antifungal activity against Candida parapsilosis ATCC 22019 after 48 hrs by MTT based microbroth dilution assay; assay type: functional; details: Lodderomyces parapsilosis, ATCC 22019, 48 h; how it was run: as §2
[14] = system: Bacillus spizizenii; experiment: Antibacterial activity against Bacillus subtilis ATCC 6633 after 24 hrs by MTT based microbroth dilution assay; assay type: functional; details: ATCC 6633, 24 h
How it was run: (§3)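 Two-fold broth microdilution MIC in LB medium (pH 7.0). Compounds dissolved in DMSO, serially diluted to eight levels (11.0−0.086 mg/mL), then each diluted 10-fold in medium (1.1−0.0086 mg/mL). 10 μL of this added to 100 μL of bacteria at 1 × 10^6 cfu/mL. Incubated 24 h at 28 °C. MTT added for 4 h, wells emptied, DMSO added, absorbance read at 570 nm.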

[15] = system: Staphylococcus aureus; experiment: Antibacterial activity against Staphylococcus aureus ATCC 25923 after 24 hrs by MTT based microbroth dilution assay; assay type: functional; details: ATCC 25923, 24 h; how it was run: as §3

Row | Structure (SMILES) | IC50 [1] | Activity [2] | IC50 [3] | IC50 [4] | Activity [5] | IC50 [6] | Activity [7] | Activity [8] | Activity [9] | Activity [10] | MIC [11] | MIC [12] | MIC [13] | Activity [1] | Activity [3] | Activity [4] | Activity [6] | MIC [14] | MIC [15]
1 | CO/C1=C\C(C)=C\[C@@H](C)[C@@H](O)[C@@H](C)C/C(C)=C/C=C/[C@H](OC)[C@@H]([C@@H](C)[C@@H](O)[C@H](C)[C@@]2(OC)CC[C@H](C)[C@@H](C(C)C)O2)OC1=O | 46.9 µM | inactive | 13.6 µM | > 100 µM | inactive | > 100 µM | inactive | inactive | inactive | inactive | – | – | – | – | – | – | – | – | –
2 | CO/C1=C\C(C)=C\[C@@H](C)[C@@H](O)[C@@H](C)C/C(C)=C/C=C/[C@H](OC)[C@@H]([C@@H](C)[C@@H](O)[C@H](C)[C@@]2(OC)C[C@@H](OC(=O)/C=C/C(N)=O)[C@H](C)[C@@H](C(C)C)O2)OC1=O | 3.58 µM | inactive | 1.36 µM | 2.81 µM | inactive | 5.02 µM | inactive | inactive | inactive | inactive | – | – | – | – | – | – | – | – | –
3 | C[C@H]1CC[C@@H](O)[C@@]2(C)C[C@H](O)CC[C@]12O | 47.2 µM | – | > 100 µM | 42.5 µM | – | > 100 µM | – | – | – | – | > 100 µg/mL | 100 µg/mL (≈ 467 µM) | 100 µg/mL (≈ 467 µM) | – | – | – | – | – | –
4 | C/C1=C\[C@@H](O)C[C@H](C)/C=C/[C@H](C(C)(C)O)CC1 | – | inactive | – | – | inactive | – | inactive | inactive | inactive | inactive | – | – | – | inactive | inactive | inactive | inactive | – | –
5 | CO/C1=C\C(C)=C\[C@@H](C)[C@@H](O)[C@@H](C)C/C(C)=C/C=C/[C@H](OC)[C@@H]([C@@H](C)[C@@H](O)[C@H](C)[C@@]2(O)C[C@@H](OC)[C@H](C)[C@@H](C(C)C)O2)OC1=O [BAFILOMYCIN G] | 69.2 µM | inactive | 8.67 µM | > 100 µM | inactive | > 100 µM | inactive | inactive | inactive | inactive | – | – | – | – | – | – | – | – | –
6 | C[C@@H]1[C@H](O)[C@@H](C)/C=C/C=C/C=C/C=C/C=C/C=C/C=C/[C@H](O[C@@H]2O[C@H](C)[C@@H](O)[C@H](N)[C@@H]2O)C[C@@H]2O[C@](O)(C[C@@H](O)C[C@@H](O)[C@H](O)CC[C@@H](O)C[C@@H](O)CC(=O)O[C@H]1C)C[C@H](O)[C@H]2C(=O)O [AMPHOTERICIN B] | – | – | – | – | – | – | – | – | – | – | 2 µg/mL (≈ 2.16 µM) | 1 µg/mL (≈ 1.08 µM) | 2 µg/mL (≈ 2.16 µM) | – | – | – | – | – | –
7 | O=C(O)c1cn(C2CC2)c2cc(N3CCNCC3)c(F)cc2c1=O [CIPROFLOXACIN] | – | – | – | – | – | – | – | – | – | – | – | – | – | – | – | – | – | 0.25 µg/mL (≈ 0.754 µM) | –
8 | C[C@H]1CC[C@@H](O)[C@@]2(C)CCCC[C@]12O | 34.6 µM | – | 41.7 µM | 85.5 µM | – | > 100 µM | – | – | – | – | > 100 µg/mL | 12.5 µg/mL (≈ 63 µM) | 3.13 µg/mL (≈ 15.8 µM) | – | – | – | – | – | –
9 | CO/C1=C\C(C)=C\[C@@H](C)[C@@H](O)[C@@H](C)C/C(C)=C/C=C/[C@H](OC)[C@@H]([C@@H](C)[C@@H](O)[C@H](C)[C@@]2(O)C[C@@H](OC(=O)/C=C/C(=O)O)[C@H](C)[C@@H](C(C)C)O2)OC1=O | 1.83 µM | – | 0.54 µM | 1.89 µM | – | 3.43 µM | – | – | – | – | 1.56 µg/mL (≈ 2.16 µM) | 1.56 µg/mL (≈ 2.16 µM) | 1.56 µg/mL (≈ 2.16 µM) | – | – | – | – | 12.5 µg/mL (≈ 17.3 µM) | 12.5 µg/mL (≈ 17.3 µM)
10 | CO/C1=C/C(C)=C/[C@@H](C)[C@@H](O)[C@@H](C)C/C(C)=C/C=C/[C@H](OC)C([C@@H](C)[C@@H](O)[C@H](C)C(=O)/C=C/[C@H](C)[C@H](O)C(C)C)OC1=O (some centres undefined) | 9.46 µM | inactive | 9.79 µM | 14.6 µM | inactive | 49.8 µM | inactive | inactive | inactive | inactive | – | – | – | – | – | – | – | – | –
11 | CC1(C)C[C@H]2[C@H]1CC[C@]1(C)CCC[C@@]2(O)C1 | – | inactive | – | – | inactive | – | inactive | inactive | inactive | inactive | – | – | – | inactive | inactive | inactive | inactive | – | –
12 | C[C@H]1[C@@H](O)CC[C@@]2(C)CCCC[C@]12O | 49.3 µM | inactive | > 100 µM | > 100 µM | inactive | > 100 µM | inactive | inactive | inactive | inactive | – | – | – | – | – | – | – | – | –
13 | CO/C1=C\C(C)=C\[C@@H](C)[C@@H](O)[C@@H](C)C/C(C)=C/C=C/[C@H](OC)[C@@H]([C@@H](C)[C@@H](O)[C@H](C)[C@@]2(OC)C[C@@H](O)[C@H](C)[C@@H](C(C)C)O2)OC1=O | 22.4 µM | inactive | 9.42 µM | 10.2 µM | inactive | 26.7 µM | inactive | inactive | inactive | inactive | – | – | – | – | – | – | – | – | –
14 | CO/C1=C\C(C)=C\[C@@H](C)[C@@H](O)[C@@H](C)C/C(C)=C/C=C/[C@H](OC)[C@@H]([C@@H](C)[C@@H](O)[C@H](C)[C@@]2(O)C[C@@H](O)[C@H](C)[C@@H](C(C)C)O2)OC1=O [BAFILOMYCIN A1] | 6.47 µM | inactive | 2.03 µM | 5.49 µM | inactive | 12.4 µM | inactive | inactive | inactive | inactive | – | – | – | – | – | – | – | – | –
15 | CC1=C[C@@H]2[C@@H](C(C)C)CC[C@H](C)[C@]2(O)CC1 | – | inactive | – | – | inactive | – | inactive | inactive | inactive | inactive | – | – | – | inactive | inactive | inactive | inactive | – | –
16 | CO/C1=C\C(C)=C\[C@@H](C)[C@@H](O)[C@@H](C)C/C(C)=C/C=C/[C@H](OC)[C@@H]([C@@H](C)[C@@H](O)[C@H](C)[C@@]2(O)C[C@@H](OC(=O)/C=C/C(N)=O)[C@H](C)[C@@H](C(C)C)O2)OC1=O | 0.99 µM | – | 1.05 µM | 2.3 µM | – | 2.34 µM | – | – | – | – | 25 µg/mL (≈ 34.7 µM) | 100 µg/mL (≈ 139 µM) | 1.56 µg/mL (≈ 2.17 µM) | – | – | – | – | – | –
17 | CO/C1=C\C(C)=C\[C@@H](C)[C@@H](O)[C@@H](C)C/C(C)=C/C=C/[C@H](OC)[C@@H]([C@@H](C)[C@@H](O)[C@H](C)[C@@]2(O)CC[C@H](C)[C@@H](C(C)C)O2)OC1=O | 11.8 µM | – | 10.1 µM | 46.2 µM | – | 44.1 µM | – | – | – | – | 25 µg/mL (≈ 41.2 µM) | 100 µg/mL (≈ 165 µM) | 3.13 µg/mL (≈ 5.16 µM) | – | – | – | – | – | –
18 | COc1cccc2c1C(=O)c1c(O)c3c(c(O)c1C2=O)C[C@@](O)(C(=O)CO)C[C@@H]3O[C@H]1C[C@H](N)[C@H](O)[C@H](C)O1 [DOXORUBICIN HYDROCHLORIDE] | – | – | 2.24 µM | 0.97 µM | – | 0.98 µM | – | – | – | – | – | – | – | – | – | – | – | – | –
19 | CC1(C)C[C@H]2[C@H]1CC[C@@]1(C)C[C@]2(O)CC[C@@H]1O | – | inactive | – | – | inactive | – | inactive | inactive | inactive | inactive | – | – | – | inactive | inactive | inactive | inactive | – | –
